ChEMBL document CHEMBL4229550, “An antimycobacterial pleuromutilin analogue effective against dormant bacilli” (Bioorg Med Chem, 2018)
Values after ≈ are worked out from the molar mass of the structure shown. Active and inactive are the calls of the source. The calls are words filed in the database; no cut-off is given here.

Legend:
[1] = system: Mycobacterium tuberculosis; test: Bactericidal activity against non-replicating Mycobacterium tuberculosis CDC1551 expressing tdTomato infected in mouse J774A.1 cells at 2 times MIC up to 72 hrs by DAPI staining based fluorescence microscopic method; type: functional, organism-based
Summary of the method: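 J774A.1 macrophages are seeded at 1×10^5 cells/well in chamber slides and infected with tdTomato-expressing Mtb CDC1551 at MOI ≈10. […] Imaging is by fluorescence confocal microscopy.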

[2] = system: Mycobacterium tuberculosis; test: Antibacterial activity against Mycobacterium tuberculosis; type: functional; conditions: read-out: MIC100
Summary of the method: (§1)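 Mtb H37Rv grown in 7H9/OADC at 37 °C with shaking to OD600 0.5. The 0.5-OD culture is exposed aerobically to serial dilutions for 15 days at 37 °C. Resazurin (0.02% stock) is then added for 4 h at 37 °C with shaking.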

Vero = test: Cytotoxicity against African green monkey Vero cells assessed as reduction in cell viability after 72 hrs by MTT assay; type: cell-based; conditions: Chlorocebus sabaeus
Summary of the method: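 Vero cells were grown in complete EMEM with 10% FBS and exposed for 72 h to 0.78–200 µg/mL. The medium was then swapped for phenol-red-free EMEM and MTT was added. Formazan absorbance was read at 570 nm to give IC50.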

Escherichia coli = test: Inhibition of protein translation/transcription in Escherichia coli S30 cell extract using circular DNA with pBESTluc after 60 mins by luciferase reporter gene assay; type: functional; conditions: 1 h
Summary of the method: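 E. coli S30 circular-DNA coupled transcription/translation kit with the pBESTluc template (firefly luciferase under the tac promoter). S30 extract, amino acids and premix are combined with compound in DMSO, and the reaction is started with DNA. Incubation is 60 min at 37 °C, stopped on ice, then luciferase luminescence is read.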

Erythrocyte = test: Hemolytic activity in sheep erythrocytes after 2 hrs; type: ADME, cell-based; conditions: Ovis aries
Summary of the method: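 Washed heparinized sheep erythrocytes at 3% in buffer pH 7.4 were treated with 2–200 µg/mL for 2 h at 37 °C with gentle shaking. Triton X-100 (0.01–1%) was the positive control and PEG:H2O diluent the negative control. Released hemoglobin was read at OD540 and % hemolysis calculated against both controls.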

[3] = system: Mycobacterium tuberculosis; test: Bactericidal activity against replicating Mycobacterium tuberculosis H37Rv incubated for 15 days under aerobic condition by MABA; type: functional; conditions: 360 h; summary of the method: as §1
Staphylococcus aureus [4] = test: Antibacterial activity against Staphylococcus aureus ATCC 25923 incubated for 24 hrs under aerobic condition by MABA; type: functional; conditions: ATCC 25923, 24 h, read-out: MIC100
Summary of the method: (§2)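 Mid-log cultures at OD 0.5 were exposed to serial dilutions under aerobic conditions at 37 °C for 24 h. Resazurin was then added from a 0.08% stock for 1 h. MIC100 was the lowest concentration where the dye stayed blue (pink means growth). Absorbance was also read at 570 and 600 nm.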

Staphylococcus aureus [5] = test: Antibacterial activity against Staphylococcus aureus BAA 2094 incubated for 24 hrs under aerobic condition by MABA; type: functional; conditions: BAA 2094, 24 h, read-out: MIC100
Summary of the method: (§3)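 Resazurin was then added from a 0.08% stock for 1 h. MIC100 was the lowest concentration where the dye stayed blue (pink means growth). Absorbance was also read at 570 and 600 nm.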

Staphylococcus aureus [6] = test: Antibacterial activity against Staphylococcus aureus BAA 1683 incubated for 24 hrs under aerobic condition by MABA; type: functional; conditions: BAA 1683, 24 h, read-out: MIC100; summary of the method: as §2
Staphylococcus aureus [7] = test: Antibacterial activity against Staphylococcus aureus BAA 44 incubated for 24 hrs under aerobic condition by MABA; type: functional; conditions: BAA 44, 24 h, read-out: MIC100; summary of the method: as §2
Enterococcus faecalis = test: Antibacterial activity against Enterococcus faecalis ATCC 19433 incubated for 24 hrs under aerobic condition by MABA; type: functional; conditions: ATCC 19433, 24 h, read-out: MIC100; summary of the method: as §2
Streptococcus pneumoniae = test: Bactericidal activity against Streptococcus pneumoniae ATCC 6301 incubated for 24 hrs under aerobic condition by MABA; type: functional; conditions: ATCC 6301, 24 h
Klebsiella pneumoniae = test: Bactericidal activity against Klebsiella pneumoniae ATCC 12019 incubated for 24 hrs under aerobic condition by MABA; type: functional; conditions: ATCC 12019, 24 h
Acinetobacter baumannii [8] = test: Antibacterial activity against Acinetobacter baumannii ATCC 19606 incubated for 24 hrs under aerobic condition by MABA; type: functional; conditions: ATCC 19606 = CIP 70.34 = JCM 6841, 24 h, read-out: MIC100; summary of the method: as §2
Acinetobacter baumannii [9] = test: Bactericidal activity against Acinetobacter baumannii ATCC 19606 incubated for 24 hrs under aerobic condition by MABA; type: functional; conditions: ATCC 19606 = CIP 70.34 = JCM 6841, 24 h
Streptococcus salivarius = test: Antibacterial activity against Streptococcus salivarius […] incubated for 24 hrs under aerobic condition by MABA; type: functional; conditions: read-out: MIC100; summary of the method: as §3
Bacillus subtilis = test: Bactericidal activity against Bacillus subtilis ATCC 6051 incubated for 24 hrs under aerobic condition by MABA; type: functional; conditions: ATCC 6051, 24 h
[10] = system: Mycobacterium tuberculosis; test: Bactericidal activity against non-replicating Mycobacterium tuberculosis CDC1551 expressing tdTomato infected in mouse J774A.1 cells at 2 times MIC up to 72 hrs by UV-Visible spectroscopic method; type: functional, organism-based
Summary of the method: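 J774A.1 macrophages are seeded at […] cells/well in DMEM and incubated overnight at 37 °C. They are infected with saline-washed Mtb CDC1551-tdTomato (10^6 bacteria, MOI ≈10), and extracellular bacteria are washed off with PBS. Treatment is at 2×MIC, with fluorescence emission read at 581 nm at 24, 48, 72 and 96 h. Survivors are confirmed by serial dilution and plating on 7H11.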

[11] = Apparent permeability from apical to basolateral side in human Caco2 cells at 10 uM after 2 hrs by LC-MS/MS analysis; type: ADME, cell-based; conditions: caco-2, 2 h
Mus musculus = test: AUC (0 to 24 hrs) in Balb/c mouse at 3 mg/kg, iv; type: ADME, organism-based; set-up: time < 24 hr, dose 3 mg/kg, route intravenous; conditions: in vivo
Summary of the method: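 Single IV dose of 3 mg/kg in BALB/c mice (n = 3). Serum concentration-time data were used to derive t1/2, Cmax and AUC over 0–24 h and to infinity.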

[12] = Tmax in Balb/c mouse at 30 mg/kg, po; type: ADME, organism-based; conditions: in vivo
Summary of the method: (§4)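 Single 30 mg/kg oral dose in six BALB/c mice; serum half-life and tmax are derived from the concentration–time profile.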

[13] = Half life in Balb/c mouse serum at 30 mg/kg, po; type: ADME, organism-based; summary of the method: as §4
[14] = Cmax in Balb/c mouse serum at 30 mg/kg, po; type: ADME, organism-based; set-up: dose 30 mg/kg, route oral
Summary of the method: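 Single oral dose of 30 mg/kg in BALB/c mice (n = 6). Serum PK parameters were t1/2, tmax, Cmax and AUC over 0–24 h and to infinity. Oral bioavailability F was calculated against the 3 mg/kg IV dose.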

[15] = Cmax in Balb/c mouse lung at 30 mg/kg, po; type: ADME, organism-based; set-up: dose 30 mg/kg, route oral
[16] = Solubility in water at 10 mg after 24 hrs by HPLC analysis; type: physicochemical
[17] = system: Mycobacterium tuberculosis; test: Antibacterial activity against Mycobacterium tuberculosis Erdman infected in Balb/c mouse assessed as reduction in bacterial load in lungs at 100 mg/kg, po for 3 weeks starting from 10 days post infection measured on day 21 post infection; type: functional, Erdman = ATCC 35801
Summary of the method: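 Female BALB/c mice, 7–8 weeks old, are aerosol-infected with Mtb Erdman. From day 10 they receive oral gavage in water for three weeks, in groups of 5. Lungs and spleens are harvested at day 21 post-infection and plated for CFU. Efficacy is the log10 reduction in lung burden versus untreated (vehicle) controls.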

CC[C@]1(C)C[C@@H](OC(=O)CSC(C)(C)CNC(=O)[C@H](N)CC(C)C)[C@]2(C)[C@H](C)CC[C@]3(CC[C@@H](O)[C@H]32)[C@@H](C)[C@@H]1O
Activity [1]: Active | MIC [2]: < 6.25 µg/mL | IC50 (Vero): 25 µg/mL (≈ 42.9 µM) | IC50 (Escherichia coli): 0.09 µg/mL (≈ 0.154 µM) | IC50 (Erythrocyte): > 200 µM | MBC [3]: 0.83 µg/mL (≈ 1.42 µM) | MIC (Staphylococcus aureus [4]): > 25 µg/mL | MIC (Staphylococcus aureus [5]): > 25 µg/mL | MIC (Staphylococcus aureus [6]): > 25 µg/mL | MIC (Staphylococcus aureus [7]): > 25 µg/mL | MIC (Enterococcus faecalis): 6.25 µg/mL (≈ 10.7 µM) | MBC (Streptococcus pneumoniae): > 25 µg/mL | MBC (Klebsiella pneumoniae): 25 µg/mL (≈ 42.9 µM) | MIC (Acinetobacter baumannii [8]): 1.56 µg/mL (≈ 2.68 µM) | MBC (Acinetobacter baumannii [9]): 3.13 µg/mL (≈ 5.37 µM) | MIC (Streptococcus salivarius): 6.25 µg/mL (≈ 10.7 µM) | MBC (Bacillus subtilis): > 25 µg/mL | Activity [10]: Active | Papp [11]: 3.39 ×10⁻⁶ cm/s | AUC (Mus musculus): 993 ng·h/mL | Tmax [12]: 0.83 h | half-life [13]: 10.5 h | Cmax [14]: 2960 ng/mL | Cmax [15]: 6070 ng/g | solubility [16]: 104.7 mg/mL (≈ 180000 µM) | log(activity) [17]: 0.2
